As usually defined, the Ki is a dissociation constant, usually derived from enzyme kinetics or from competition with a known ligand.

Where a SMILES comes first, the peptide text is derived from it.

Among the data in BindingDB's records for doi:10.1021/jm970328b (University of Minnesota, 1997) are Ki and percent high-affinity form values, retold here.

The target of assay [1] is T1, D(2) dopamine receptor (Bos taurus, UniProt P20288). Briefly: Inhibitory constant of compound in absence of Gpp(NH)p calculated for the high affinity components of the [3H]spiroperidol binding to Dopamine receptor D2. A digest of the protocol:
(§1)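 Bovine striatal membranes (150-200 µg protein) were incubated with 0.2 nM [3H]spiroperidol and varying N-propylnorapomorphine, with or without 100 µM Gpp(NH)p and 100 nM peptidomimetic, plus 50 nM ketanserin, for 1 h at 22 °C, then GF/B filtered. Nonspecific binding was set with 1.0 µM (+)-butaclamol. A two-site fit gave high/low-affinity fractions; Ki values came via Cheng-Prusoff. Mean ± SEM of 3-4 experiments.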

In assay [2] the target is T1, D(2) dopamine receptor. The assay is described as follows: Inhibitory constant of compound in presence of Gpp(NH)p calculated for the low affinity components of the [3H]spiroperidol binding to Dopamine receptor D2. The method in brief: as §1
In assay [3] the target is T1, D(2) dopamine receptor. The assay is described as follows: Inhibitory constant of compound in presence of Gpp(NH)p (Pre treated with 1 nM) calculated for the high affinity components of the [3H]spiroperidol binding to Dopamine receptor D2.
Assay [4] addresses T1, D(2) dopamine receptor. Briefly: Inhibitory constant of compound in presence of Gpp(NH)p calculated for the high affinity components of the [3H]spiroperidol binding to Dopamine receptor D2. The method in brief: as §1
For assay [5], the target named is T1, D(2) dopamine receptor. Briefly: Inhibitory constant of compound in absence of Gpp(NH)p calculated for the low affinity components of the [3H]spiroperidol binding to Dopamine receptor D2. A digest of the protocol:
as §1

The target in assay [6] is T1, D(2) dopamine receptor. The assay is described as follows: Inhibitory constant of compound in absence of Gpp(NH)p (Pre treated with 1 nM) calculated for the high affinity components of the [3H]spiroperidol binding to Dopamine receptor D2.
Assay [7] deals with T1, D(2) dopamine receptor. Briefly: Inhibitory constant of compound in presence of Gpp(NH)p (Pre treated with 100 nM) calculated for the low affinity components of the [3H]spiroperidol binding to Dopamine receptor D2. A digest of the protocol:
as §1

Assay [8] has as its target T1, D(2) dopamine receptor. Briefly: Inhibitory constant of compound in presence of Gpp(NH)p (Pre treated with 100 nM) calculated for the high affinity components of the [3H]spiroperidol binding to Dopamine receptor D2. A digest of the protocol: as §1
The target in assay [9] is T1, D(2) dopamine receptor. The assay is described as follows: Inhibitory constant of compound in absence of Gpp(NH)p (Pre treated with 100 nM) calculated for the high affinity components of the [3H]spiroperidol binding to Dopamine receptor D2. A digest of the protocol: as §1
Assay [10] addresses T1, D(2) dopamine receptor. The assay is described as follows: Inhibitory constant of compound in absence of Gpp(NH)p (Pretreated with 100 nM) calculated for the high affinity components of the [3H]spiroperidol binding to Dopamine receptor D2. A digest of the protocol: as §1
Assay [11] has as its target T1, D(2) dopamine receptor. Briefly: Inhibitory constant of compound in absence of Gpp(NH)p (Pre treated with 1 uM) calculated for the high affinity components of the [3H]spiroperidol binding to Dopamine receptor D2.
In assay [12] the target is T1, D(2) dopamine receptor. The assay is described as follows: Inhibitory constant of compound in presence of Gpp(NH)p (Pre treated with 1 uM) calculated for the high affinity components of the [3H]spiroperidol binding to Dopamine receptor D2.
The target in assay [13] is T1, D(2) dopamine receptor. The assay is described as follows: Percentage of receptor in the high affinity form for the compound to Dopamine receptor D2 in absence of Gpp(NH)p (pre treated with 1 uM).

T1 sequence (P20288 whole entry): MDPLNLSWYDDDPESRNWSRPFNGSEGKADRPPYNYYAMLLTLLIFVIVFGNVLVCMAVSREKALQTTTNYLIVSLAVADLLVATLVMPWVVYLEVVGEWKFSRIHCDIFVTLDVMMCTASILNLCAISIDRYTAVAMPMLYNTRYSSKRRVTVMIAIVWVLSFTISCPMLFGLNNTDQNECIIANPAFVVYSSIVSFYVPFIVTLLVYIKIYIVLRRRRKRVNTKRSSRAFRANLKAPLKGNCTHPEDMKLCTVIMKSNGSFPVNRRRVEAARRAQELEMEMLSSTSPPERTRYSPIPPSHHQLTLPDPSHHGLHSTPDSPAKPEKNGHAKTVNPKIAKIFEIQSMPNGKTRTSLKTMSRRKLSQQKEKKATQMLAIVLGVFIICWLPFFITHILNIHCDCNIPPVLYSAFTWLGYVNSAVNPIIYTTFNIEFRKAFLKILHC

As to `NC(=O)CN1CCC(N2CC(=O)N3CCC[C@H]3C2=O)C1=O` (stereo partly drawn) [2-[3-((2R,8aS)-1,4-Dioxo-hexahydro-pyrrolo[1,2-a]pyrazin-2-yl)-2-oxo-pyrrolidin-1-yl]-acetamide], the Ki is 80 pM on D(2) dopamine receptor [1]; 50000 pM on D(2) dopamine receptor [2]; 50 pM at D(2) dopamine receptor [3]; 190 pM on D(2) dopamine receptor [4]; 69000 pM at D(2) dopamine receptor [5]; 20 pM on D(2) dopamine receptor [6].
Consider `NC(=O)[C@H]1CS[C@@H]2CC(N3CC(=O)N4CCC[C@H]4C3=O)C(=O)N12` (stereo partly drawn) [(3S,7aR)-6-((2R,8aS)-1,4-Dioxo-hexahydro-pyrrolo[1,2-a]pyrazin-2-yl)-5-oxo-hexahydro-pyrrolo[2,1-b]thiazole-3-carboxylic acid amide], for which the inhibition constant Ki on D(2) dopamine receptor [1] was 98 pM; on D(2) dopamine receptor [7], 106000 pM; at D(2) dopamine receptor [2], 183000 pM; at D(2) dopamine receptor [8], 67 pM; at D(2) dopamine receptor [4] it was 140 pM; on D(2) dopamine receptor [5], 171000 pM. Also, the inhibitory constant (Ki) on D(2) dopamine receptor [9] was 66 pM.
Regarding `CC(C)C[C@@H](C(=O)NCC(N)=O)N1CC(=O)N2CCC[C@H]2C1=O` [(S)-2-((S)-1,4-Dioxo-hexahydro-pyrrolo[1,2-a]pyrazin-2-yl)-4-methyl-pentanoic acid carbamoylmethyl-amide], the Ki at D(2) dopamine receptor [1] is 80 pM; at D(2) dopamine receptor [7], 104000 pM; on D(2) dopamine receptor [2], 172000 pM; on D(2) dopamine receptor [8], 80 pM; on D(2) dopamine receptor [4], 120 pM; at D(2) dopamine receptor [5] it was 120000 pM. In addition, the Ki at D(2) dopamine receptor [10] is 68 pM.
As for `CC(C)C[C@H](NC(=O)[C@@H]1CCCN1)C(=O)NCC(N)=O` [L-pro-L-leu-gly-NH2] (H-Pro-Leu-Gly-NH2), the inhibitory constant (Ki) is 90 pM on D(2) dopamine receptor [1]; 40 pM on D(2) dopamine receptor [11]; 60000 pM at D(2) dopamine receptor [2]; 60 pM on D(2) dopamine receptor [12]; 130 pM at D(2) dopamine receptor [4]; 73000 pM on D(2) dopamine receptor [5]. The same compound displayed a percent high-affinity form on D(2) dopamine receptor [13] of 61 nM.
